Assay results: ChEMBL document CHEMBL4145441, “Discovery of N-(5-((5-chloro-4-((2-(isopropylsulfonyl)phenyl)amino)pyrimidin-2-yl)amino)-4-methoxy-2-(4-methyl-1,4-diazepan-1-yl)phenyl)acrylamide (CHMFL-ALK/EGFR-050) as a potent ALK/EGFR dual kinase inhibitor capable of overcoming a variety of ALK/EGFR associated drug resistant mutants in NSCLC” (Eur J Med Chem, 2017)
Active and inactive are the calls of the source. No cut-off for these calls is given here.

Columns and labels:
[1] = target: Epidermal growth factor receptor (Homo sapiens, UniProt P00533, L858R); experiment: Inhibition of recombinant human GST-tagged EGFR L858R mutant expressed in Baculovirus expression system using Tyr 4 peptide as substrate after 1 hr in presence of ATP by Z-LYTE assay
[2] = target: Epidermal growth factor receptor (Homo sapiens, UniProt P00533, T790M); experiment: Inhibition of recombinant human GST-tagged EGFR T790M mutant expressed in Baculovirus expression system using Tyr 4 peptide as substrate after 1 hr in presence of ATP by Z-LYTE assay
[3] = target: ALK tyrosine kinase receptor (Homo sapiens, UniProt Q9UM73, L1196M); experiment: Inhibition of recombinant human N-terminal GST/His6-fused ALK L1196M mutant expressed in Sf9 insect cells using Tyr 1 peptide as substrate after 1 hr by Z-LYTE assay
Homo sapiens [4] = organism: Homo sapiens; experiment: Selectivity index, ratio of IC50 for recombinant human GST-tagged EGFR L858R mutant to IC50 for recombinant human GST-tagged EGFR T790M mutant
[5] = target: T1, Epidermal growth factor receptor (Homo sapiens, UniProt P00533); experiment: Inhibition of TEL-fused EGFR (unknown origin) expressed in mouse BAF3 cells assessed as decrease in cell proliferation after 72 hrs by CellTiter-Glo assay; format: cell-based
[6] = test system: Epidermal growth factor receptor (Homo sapiens), P00533 [C797S]; experiment: Inhibition of TEL-fused EGFR C797S mutant (unknown origin) expressed in mouse BAF3 cells assessed as decrease in cell proliferation after 72 hrs by CellTiter-Glo assay; format: cell-based
[7] = target: T1, Epidermal growth factor receptor; experiment: Inhibition of full length EGFR del19 mutant (unknown origin) expressed in mouse BAF3 cells assessed as decrease in cell proliferation after 72 hrs by CellTiter-Glo assay; format: cell-based
NCI-H1975 [8] = experiment: Cell cycle arrest in human NCI-H1975 cells assessed as accumulation at G0/G1 phase at 0.03 to 1 uM after 24 hrs by propidium iodide/RNase staining-based flow cytometry; format: functional
NCI-H1975 [9] = experiment: Antiproliferative activity against human NCI-H1975 cells harboring EGFR L858R/T790M mutant after 72 hrs by CellTiter-Glo assay; format: functional; settings: NCI-H1975, 72 h
In short: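 Antiproliferative GI50 against H1975 and H3122 cells; each GI50 value obtained from triplicate testing.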

A549 [10] = experiment: Antiproliferative activity against human A549 cells harboring wild-type EGFR after 72 hrs by CellTiter-Glo assay; format: functional; settings: A549, 72 h
NCI-H2228 = experiment: Antiproliferative activity against human NCI-H2228 cells harboring EML4-fused ALK varian3 after 72 hrs by CellTiter-Glo assay; format: functional; settings: NCI-H2228, 72 h
[11] = Antiproliferative activity against CHL cells after 72 hrs by CellTiter-Glo assay; format: cell-based, Cricetulus griseus; settings: chinese hamster
[12] = Tmax in Sprague-Dawley rat at 1 mg/kg, iv; format: ADME, organism-based; settings: in vivo
In short: (§1)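 Pharmacokinetics in rats given a single dose either intravenously at 1 mg/kg or orally at 10 mg/kg. Plasma parameters derived include AUC0-t, AUC0-∞, MRT(0-t), Cmax, Tmax, T1/2 and oral F (%).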

[13] = Tmax in Sprague-Dawley rat at 10 mg/kg, po; format: ADME, organism-based; settings: in vivo; in short: as §1
[14] = Half life in Sprague-Dawley rat at 10 mg/kg, po; format: ADME, organism-based; settings: in vivo
In short: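 Rats dosed once intravenously at 1 mg/kg or orally at 10 mg/kg. Plasma exposure parameters derived: AUC0-t, AUC0-∞, MRT(0-t), Cmax, Tmax, T1/2 and oral bioavailability (F%). Values reported as mean ± spread.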

[15] = target: T1, Epidermal growth factor receptor; experiment: Inhibition of EGFR phosphorylation at Y1068 in human NCI-H1975 cells at 30 nM after 4 hrs by immunoblotting method; format: cell-based
[16] = target: T1, Epidermal growth factor receptor; experiment: Inhibition of EGFR in human NCI-H1975 cells assessed as inhibition of ERK-1/2 phosphorylation at Thr202/Tyr204 residues at 30 nM after 4 hrs by immunoblotting method; format: cell-based
[17] = target: T1, Epidermal growth factor receptor; experiment: Inhibition of EGFR phosphorylation at Y1068 in human A549 cells at 300 nM after 4 hrs by immunoblotting method; format: cell-based
[18] = target: T1, Epidermal growth factor receptor; experiment: Inhibition of EGFR in human A549 cells assessed as reduction in EGF-induced AKT phosphorylation at Ser473 residue up to 3 uM after 4 hrs by immunoblotting method; format: cell-based
[19] = target: T1, Epidermal growth factor receptor; experiment: Inhibition of EGFR in human A549 cells assessed as reduction in EGF-induced eIF4E phosphorylation at Ser209 residue up to 3 uM after 4 hrs by immunoblotting method; format: cell-based
[20] = target: T2, ALK tyrosine kinase receptor (Homo sapiens, UniProt Q9UM73); experiment: Inhibition of ALK in human NCI-H3122 cells harboring EML4-fused ALK assessed as reduction in ALK-induced AKT phosphorylation at Ser473 residue up to 3 uM after 2 hrs by immunoblot method; format: cell-based
NCI-H3122 [21] = experiment: Cell cycle arrest in human NCI-H3122 cells assessed as accumulation at G0/G1 phase at 0.03 to 0.3 uM after 24 hrs by propidium iodide/RNase staining-based flow cytometry; format: functional
A549 [22] = experiment: Cell cycle arrest in human A549 cells assessed as accumulation at G0/G1 phase at 0.03 to 1 uM after 24 hrs by propidium iodide/RNase staining-based flow cytometry; format: functional
PC-9 = experiment: Induction of apoptosis in human PC9 cells assessed as increase in cleaved PARP expression level at 300 nM to 1 uM after 24 hrs by Western blot method; format: functional, cell-based
NCI-H3122 [23] = experiment: Induction of apoptosis in human NCI-H3122 cells assessed as increase in cleaved caspase-3 expression level at 300 nM after 24 hrs by Western blot method; format: functional, cell-based
A549 [24] = experiment: Induction of apoptosis in human A549 cells assessed as increase in cleaved PARP expression level up to 1 uM after 24 hrs by Western blot method; format: functional, cell-based
A549 [25] = experiment: Induction of apoptosis in human A549 cells assessed as increase in cleaved caspase-3 expression level up to 1 uM after 24 hrs by Western blot method; format: functional, cell-based
NCI-H3122 [26] = experiment: Antitumor activity against human NCI-H3122 cells xenografted in nu/nu mouse assessed as tumor growth inhibition at 20 mg/kg, po qd administered for 28 days; format: functional; settings: 672 h, read-out: TGI
Homo sapiens [27] = organism: Homo sapiens; experiment: Selectivity index, ratio of IC50 for recombinant human wild-type His-tagged EGFR to IC50 for recombinant human GST-tagged EGFR T790M mutant
[28] = target: T2, ALK tyrosine kinase receptor; experiment: Reversible inhibition of ALK phosphorylation at Tyr1604 residue in human NCI-H3122 cells at 30 to 300 nM measured 1 to 24 hrs post compound wash out by immunoblotting method; format: cell-based
[29] = target: T2, ALK tyrosine kinase receptor
[30] = test system: ALK tyrosine kinase receptor (Homo sapiens), Q9UM73 [F1174L]
NCI-H1975 [31] = experiment: Antitumor activity against human NCI-H1975 cells xenografted in nu/nu mouse assessed as tumor growth inhibition at 20 mg/kg, po qd administered for 21 days; settings: 504 h, read-out: TGI

T2 sequence (Q9UM73 19-1620 limits assumed): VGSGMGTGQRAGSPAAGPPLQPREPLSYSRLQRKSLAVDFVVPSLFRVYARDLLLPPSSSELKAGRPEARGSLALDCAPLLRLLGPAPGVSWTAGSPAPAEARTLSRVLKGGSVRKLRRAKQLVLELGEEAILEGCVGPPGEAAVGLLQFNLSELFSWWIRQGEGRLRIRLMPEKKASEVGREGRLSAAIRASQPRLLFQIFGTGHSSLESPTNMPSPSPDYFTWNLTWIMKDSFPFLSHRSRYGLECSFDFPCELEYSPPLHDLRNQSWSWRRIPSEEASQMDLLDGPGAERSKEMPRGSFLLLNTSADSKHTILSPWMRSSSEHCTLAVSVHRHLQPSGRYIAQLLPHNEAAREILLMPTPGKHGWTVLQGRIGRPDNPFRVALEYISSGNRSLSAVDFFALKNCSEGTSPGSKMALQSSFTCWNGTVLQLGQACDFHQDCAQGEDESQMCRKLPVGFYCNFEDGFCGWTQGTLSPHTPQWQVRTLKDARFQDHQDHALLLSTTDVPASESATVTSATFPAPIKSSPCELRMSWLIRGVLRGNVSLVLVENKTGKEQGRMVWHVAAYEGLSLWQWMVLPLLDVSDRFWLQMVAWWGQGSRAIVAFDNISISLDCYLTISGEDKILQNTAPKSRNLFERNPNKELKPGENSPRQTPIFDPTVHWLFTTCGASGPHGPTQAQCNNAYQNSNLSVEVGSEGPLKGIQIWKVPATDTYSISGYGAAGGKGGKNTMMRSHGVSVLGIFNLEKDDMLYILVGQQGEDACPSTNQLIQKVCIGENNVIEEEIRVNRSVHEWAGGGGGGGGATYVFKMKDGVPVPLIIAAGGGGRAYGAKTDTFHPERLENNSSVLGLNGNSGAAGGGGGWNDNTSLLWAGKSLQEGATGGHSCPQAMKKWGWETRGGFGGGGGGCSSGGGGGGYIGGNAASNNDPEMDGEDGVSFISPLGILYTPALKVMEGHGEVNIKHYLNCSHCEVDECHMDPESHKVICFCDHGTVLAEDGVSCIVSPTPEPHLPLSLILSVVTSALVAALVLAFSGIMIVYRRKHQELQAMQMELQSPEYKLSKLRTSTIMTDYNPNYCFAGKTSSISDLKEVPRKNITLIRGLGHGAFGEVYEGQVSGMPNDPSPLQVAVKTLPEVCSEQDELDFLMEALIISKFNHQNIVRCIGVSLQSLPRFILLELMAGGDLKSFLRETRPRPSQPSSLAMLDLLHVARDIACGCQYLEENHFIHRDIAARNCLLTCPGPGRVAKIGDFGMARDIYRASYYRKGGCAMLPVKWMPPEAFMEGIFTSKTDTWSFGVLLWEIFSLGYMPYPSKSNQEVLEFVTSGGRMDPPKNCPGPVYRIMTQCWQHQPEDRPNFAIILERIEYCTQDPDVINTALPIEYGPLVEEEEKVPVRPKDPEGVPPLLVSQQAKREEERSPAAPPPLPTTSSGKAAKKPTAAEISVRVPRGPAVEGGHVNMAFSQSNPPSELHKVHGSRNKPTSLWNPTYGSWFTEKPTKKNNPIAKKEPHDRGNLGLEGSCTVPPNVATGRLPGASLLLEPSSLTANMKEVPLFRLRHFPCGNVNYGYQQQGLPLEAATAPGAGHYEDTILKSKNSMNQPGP
T1 sequence (P00533 whole entry, the tested form may be a part): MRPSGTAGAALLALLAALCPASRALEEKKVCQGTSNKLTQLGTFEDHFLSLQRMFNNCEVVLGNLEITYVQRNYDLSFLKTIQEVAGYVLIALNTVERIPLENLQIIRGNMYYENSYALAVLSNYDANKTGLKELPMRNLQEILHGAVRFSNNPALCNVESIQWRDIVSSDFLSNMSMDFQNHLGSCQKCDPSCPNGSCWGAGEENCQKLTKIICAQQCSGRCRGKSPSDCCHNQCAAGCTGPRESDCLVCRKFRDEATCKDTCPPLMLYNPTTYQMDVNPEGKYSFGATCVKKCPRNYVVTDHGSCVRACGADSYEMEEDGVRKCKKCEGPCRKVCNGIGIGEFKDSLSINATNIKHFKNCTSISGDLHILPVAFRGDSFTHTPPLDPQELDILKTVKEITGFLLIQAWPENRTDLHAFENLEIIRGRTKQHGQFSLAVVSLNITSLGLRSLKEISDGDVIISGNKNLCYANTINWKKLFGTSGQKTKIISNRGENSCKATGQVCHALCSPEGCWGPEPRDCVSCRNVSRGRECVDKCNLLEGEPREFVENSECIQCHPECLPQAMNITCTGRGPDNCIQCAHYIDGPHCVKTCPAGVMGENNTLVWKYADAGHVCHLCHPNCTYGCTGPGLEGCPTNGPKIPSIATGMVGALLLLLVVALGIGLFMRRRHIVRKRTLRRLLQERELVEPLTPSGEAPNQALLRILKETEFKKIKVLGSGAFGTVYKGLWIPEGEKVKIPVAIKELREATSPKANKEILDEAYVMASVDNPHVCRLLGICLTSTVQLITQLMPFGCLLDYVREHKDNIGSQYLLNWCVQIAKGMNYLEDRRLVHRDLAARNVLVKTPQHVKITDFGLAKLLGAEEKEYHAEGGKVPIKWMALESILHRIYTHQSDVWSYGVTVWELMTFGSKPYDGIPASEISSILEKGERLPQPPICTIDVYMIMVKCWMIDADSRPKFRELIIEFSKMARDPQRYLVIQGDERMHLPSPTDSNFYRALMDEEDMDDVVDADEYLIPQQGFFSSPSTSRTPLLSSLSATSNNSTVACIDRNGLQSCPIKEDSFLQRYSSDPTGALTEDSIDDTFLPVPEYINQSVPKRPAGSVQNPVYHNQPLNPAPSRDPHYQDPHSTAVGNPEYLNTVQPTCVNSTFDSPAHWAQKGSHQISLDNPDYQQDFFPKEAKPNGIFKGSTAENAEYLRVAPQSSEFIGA
Epidermal growth factor receptor (Homo sapiens, UniProt P00533, L858R), sequence (P00533 25-1210 L858R limits assumed): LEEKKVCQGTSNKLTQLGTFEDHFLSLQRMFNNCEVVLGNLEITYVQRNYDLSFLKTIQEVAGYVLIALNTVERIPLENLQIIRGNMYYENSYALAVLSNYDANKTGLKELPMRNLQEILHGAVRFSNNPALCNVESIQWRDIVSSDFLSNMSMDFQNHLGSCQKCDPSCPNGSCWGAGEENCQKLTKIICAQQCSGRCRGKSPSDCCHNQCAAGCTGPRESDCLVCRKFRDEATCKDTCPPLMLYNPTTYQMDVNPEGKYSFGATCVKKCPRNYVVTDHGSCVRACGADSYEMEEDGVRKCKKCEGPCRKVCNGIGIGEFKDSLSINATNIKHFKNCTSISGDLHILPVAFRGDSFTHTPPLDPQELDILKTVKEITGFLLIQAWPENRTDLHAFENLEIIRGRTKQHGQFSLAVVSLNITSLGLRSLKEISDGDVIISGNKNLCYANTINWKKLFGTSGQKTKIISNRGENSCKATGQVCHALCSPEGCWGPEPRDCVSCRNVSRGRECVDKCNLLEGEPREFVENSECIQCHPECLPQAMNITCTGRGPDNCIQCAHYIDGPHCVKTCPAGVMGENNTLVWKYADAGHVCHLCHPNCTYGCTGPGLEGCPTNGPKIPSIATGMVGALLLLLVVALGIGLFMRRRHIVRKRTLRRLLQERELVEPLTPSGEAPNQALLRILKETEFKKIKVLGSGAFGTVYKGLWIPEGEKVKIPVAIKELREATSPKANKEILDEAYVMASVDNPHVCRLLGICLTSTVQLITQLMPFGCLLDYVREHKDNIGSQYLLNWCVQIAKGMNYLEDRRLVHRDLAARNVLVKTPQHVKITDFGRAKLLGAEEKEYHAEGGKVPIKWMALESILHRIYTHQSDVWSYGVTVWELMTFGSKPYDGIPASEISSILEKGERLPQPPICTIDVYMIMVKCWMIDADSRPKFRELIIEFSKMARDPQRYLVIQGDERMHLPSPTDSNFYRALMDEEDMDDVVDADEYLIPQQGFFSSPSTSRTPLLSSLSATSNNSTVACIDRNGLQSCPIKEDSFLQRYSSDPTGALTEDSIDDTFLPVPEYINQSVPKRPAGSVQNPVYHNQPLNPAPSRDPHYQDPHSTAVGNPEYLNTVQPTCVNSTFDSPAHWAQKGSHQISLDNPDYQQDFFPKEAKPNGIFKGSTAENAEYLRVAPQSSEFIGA
ALK tyrosine kinase receptor (Homo sapiens, UniProt Q9UM73, L1196M), sequence (Q9UM73 19-1620 L1196M limits assumed): as the sequence (Q9UM73 19-1620 limits assumed) above, with L1178M counted along it

Compound: C=CC(=O)Nc1cc(Nc2ncc(Cl)c(Nc3ccccc3S(=O)(=O)C(C)C)n2)c(OC)cc1N1CCCN(C)CC1
- IC50 [1]: 82.5 nM
- IC50 [2]: 3.9 nM
- IC50 [3]: 0.59 nM
- Ratio IC50 (Homo sapiens [4]): 20 to 30
- GI50 [5]: 16 nM
- GI50 [6]: 230 nM
- GI50 [7]: 8.5 nM
- Activity (NCI-H1975 [8]): Active
- GI50 (NCI-H1975 [9]): 15 nM
- GI50 (A549 [10]): 5600 nM
- GI50 (NCI-H2228): 28 nM
- GI50 at 72 h [11]: 3500 nM
- Tmax [12]: 1.02 min
- Tmax [13]: 4 h
- half-life [14]: 1.75 h
- inhibition [15]: Active
- inhibition [16]: Active
- inhibition [17]: Active
- inhibition [18]: inactive
- inhibition [19]: inactive
- inhibition [20]: Active
- Activity (NCI-H3122 [21]): Active
- Activity (A549 [22]): inactive
- Activity (PC-9): Active
- Activity (NCI-H3122 [23]): Active
- Activity (A549 [24]): inactive
- Activity (A549 [25]): inactive
- inhibition in vivo at 20 mg/kg (NCI-H3122 [26]): 68.3%
- Ratio IC50 (Homo sapiens [27]): 20 to 30
- inhibition [28]: Active
- GI50 [29]: 1 nM
- GI50 [30]: 29 nM
- inhibition in vivo at 20 mg/kg (NCI-H1975 [31]): 96%
